Tested on in one series: not listed separately
Put plainly: Lipophilicity, log P of the compound in 0.1 N HCl solution. The note with it: 0.1 N HCl solution; read-out: logP. The format is physicochemical. The essentials: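 Partition coefficients of the hydrochloride salts were measured from 0.1 N HCl solution unless a footnote says otherwise. Some entries were not measured. They were calculated by adding the Δlog P of the corresponding phenanthrene analogues to the measured log P of a reference hydrochloride.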
What is called logP is the decadic logarithm of the partition coefficient of the neutral form, usually between octanol and water. With `CCCCCCCCN(CCCCCCCC)CC(O)c1cc(-c2ccc(Cl)c(Cl)c2)nc2ccc(OC)cc12` (stereo not drawn), the logP stood at 8.34.

With `CCCCCNCC(O)c1cc2ccccc2c2ccccc12` (stereo not drawn), the logP is 2.8.

On to `CCCCN(CCCC)CC(O)c1cc(-c2ccc(Cl)cc2)c2cc(OC)c(Cl)cc2n1` (stereo not drawn), for which the logP stood at 4.4.

Take `CCCCN(CCCC)CC(O)c1cc(-c2ccc(Cl)cc2)c2cc(-c3ccccc3)ccc2n1` (stereo not drawn): the logP is 5.67.

For the compound `CC(C)c1cc(C(O)CC2CCCCN2)c2ccccc2n1` (stereo not drawn), the log partition coefficient (logP) is 1.58.

As to `CNCC(O)c1cc(-c2ccccc2)nc2ccccc12` (stereo not drawn), the logP amounted to 0.55.

On to `OC(CC1CCCCN1)c1cc(C2CCCCC2)nc2ccccc12` (stereo not drawn), for which the logP stood at 2.56.

Consider `CCCCCCCN(CCCCCCC)CC(O)c1cc(-c2ccc(Br)cc2)nc(-c2ccc(Br)cc2)c1` (stereo not drawn), for which the logP came to 8.83.

`Cc1cc(-c2ccccc2)nc2c(C)cc(C(O)CN3CCCCCC3)cc12` (stereo not drawn): the logP turned out to be 4.03.

On to `CCCNCC(O)c1cc(-c2ccccc2)nc(-c2ccccc2)c1` (stereo not drawn), for which the logP stood at 3.03.

For `CCCCNCC(O)c1cc(-c2ccccc2)nc(-c2ccccc2)c1` (stereo not drawn), the logP amounted to 3.47.

Turning to `CCCCCCCN(CCCCCCC)CC(O)c1ccc(Cl)c2c(C)ccnc12` (stereo not drawn), the logP stood at 5.25.

As to `CCCCCCN(CCCCCC)CC(O)c1ccc(Cl)c2ncccc12` (stereo not drawn), the logP amounted to 3.69.

With `OC(c1cc2ccccc2c2ccccc12)C1CCCCN1` (stereo not drawn), the logP was 2.01.

For the compound `CCCCN(CCCC)CC(O)c1cnc2c(C)cc(C)cc2c1Cl` (stereo not drawn), the logP was 2.87.

For the compound `CCNCC(O)c1cc(-c2ccccc2)nc2ccccc12` (stereo not drawn), the logP amounted to 0.99.

As for `CCCCCCCN(CCCCCCC)CC(O)c1cc2ccc(Br)cc2c2cccnc12` (stereo not drawn), the logP turned out to be 4.89.

Take `CC(C)(C)CC(C)(C)NCC(O)c1c2ccccc2cc2ccccc12` (stereo not drawn): the logP was found to be 3.46.

`CCCCN(CCCC)CC(O)c1cnc2c(C(F)(F)F)cccc2c1` (stereo not drawn): the logP is 1.92.

As to `COc1ccc2nccc(C(O)CC3CCC(/C=C/Br)CN3)c2c1` (stereo not drawn), the logP turned out to be 1.71.

Regarding `OC(CN1C=CN(c2ccccc2)C=C1)c1cc(-c2ccc(Cl)cc2)nc2cc(Cl)ccc12` (stereo not drawn), the logP is 5.4.

On to `CCCCN(CCCC)CC(O)c1cc(-c2cccc(O)c2)nc2c(Cl)cc(Cl)cc12` (stereo not drawn), for which the logP was determined as 3.75.

Turning to `OC(CNC12CC3CC(CC(C3)C1)C2)c1cc(-c2ccc(F)cc2)nc2cc(F)ccc12` (stereo not drawn), the logP was 3.84.

As to `CCN(CC)CC(O)c1cc2ccccc2c2ccccc12` (stereo not drawn), the logP is 1.37.

On to `OC(c1cc(-c2ccccc2)nc(-c2ccccc2)c1)C1CCCCN1` (stereo not drawn), for which the logP amounted to 3.18.

For `CCN1C=CN(CC(O)c2cc(-c3ccc(F)cc3)nc3cc(F)ccc23)C=C1` (stereo not drawn), the logP is 3.32.

On to `OC(CN1CCCCCC1)c1cc(Cl)c2nc(-c3ccccc3)ccc2c1` (stereo not drawn), for which the logP was 3.62.

With `CNCC(O)c1cc2ccccc2c2ccccc12` (stereo not drawn), the logP worked out at 0.98.

In the case of `CCCCCN(CCCCC)CC(O)c1cc(-c2ccccc2)nc2ccccc12` (stereo not drawn), the logP amounted to 3.58.

As to `Cc1ccc(Oc2cc(C(O)CC3CCCCN3)c3cc(Cl)ccc3n2)cc1` (stereo not drawn), the logP is 3.4.

`CCCCCCN(CCCCCC)CC(O)c1cnc2cc(Cl)ccc2c1Cl` (stereo not drawn): the logP was 5.4.

`CCCCCCN(CCCCCC)CC(O)c1cc(-c2ccccc2)nc(-c2ccccc2)c1` (stereo not drawn): the logP came to 6.11.

On to `OCCN(CC(O)c1cc2ccccc2c2ccccc12)C1CCCCC1` (stereo not drawn), for which the logP amounted to 2.

`CCCCCCCN(CCCCCCC)CC(O)c1cc2ccccc2c2ccccc12` (stereo not drawn): the lipophilicity (logP) turned out to be 5.94.

As to `CCCCCCCN(CCCCCCC)CC(O)c1cc(-c2ccccc2)nc2ccccc12` (stereo not drawn), the logP is 5.51.

In the case of `OC(CC1CC2CCN1CC2)c1cc2ccccc2c2cc(Br)ccc12` (stereo not drawn), the logP is 2.98.

With `CCCCN(CCCC)CC(O)c1c(Cl)cc(Cl)c2ncccc12` (stereo not drawn), the logP came out at 2.46.

Turning to `OC(CN1C=COC=C1)c1cc(-c2ccc(F)cc2)nc2cc(F)ccc12` (stereo not drawn), the logP amounted to 0.

As for `CCN(CC)CC(O)c1ccc(Cl)c2c(C)ccnc12` (stereo not drawn), the logP is 0.68.

As to `CCCCN(CCCC)CC(O)c1cnc2cc(Cl)ccc2c1Cl` (stereo not drawn), the logP was 2.46.

`CCCCCCCN(CCCCCCC)CC(O)c1cc2ccccc2c2cccnc12` (stereo not drawn): the logP stood at 4.03.

Regarding `CCCNCC(O)c1cc2ccccc2c2ccccc12` (stereo not drawn), the logP came out at 1.86.

Take `CCN(CC)CC(O)c1ccc(Cl)c2ccccc12` (stereo not drawn): the logP was determined as 0.56.

As for `CCCN(CCC)CC(O)c1cc(-c2ccccc2)nc2ccccc12` (stereo not drawn), the logP amounted to 1.69.

Consider `Cc1cc(C(O)CN2CCCCCC2)cc2ccc(-c3ccccc3)nc12` (stereo not drawn), for which the logP is 3.47.

As for `CNCC(O)c1cc(-c2ccccc2)nc(-c2ccccc2)c1` (stereo not drawn), the logP was found to be 2.15.

Regarding `CCCCNCC(O)c1cc(/C=C/c2ccc(C(F)(F)F)cc2)nc(/C=C/c2ccc(C(F)(F)F)cc2)c1` (stereo not drawn), the logP came to 6.67.

For `Cc1cc(C)c2ncc(C(O)CC3CCCCN3)cc2c1` (stereo not drawn), the logP turned out to be 1.17.

As to `CCCCCCCN(CCCCCCC)CC(O)c1cc2ncccc2c2ccccc12` (stereo not drawn), the logP stood at 4.03.

Consider `CCN(CC)CC(O)c1cc(Cl)cc2c(C)ccnc12` (stereo not drawn), for which the logP is 5.25.

As to `CCCCN(CCCC)CC(O)c1c(C)c(-c2ccc(C)cc2C)nc2c1ccc1ccccc12` (stereo not drawn), the lipophilicity (logP) turned out to be 6.

For `CCCCN(CCCC)CC(O)c1cc(Cl)cc2c(C)ccnc12` (stereo not drawn), the logP is 2.31.

Take `CN(C)CC(O)c1cc2ccccc2c2ccccc12` (stereo not drawn): the logP came out at 1.08.

With `CCCCCNCC(O)c1cc(-c2ccccc2)nc2ccccc12` (stereo not drawn), the logP is 2.37.

For `CCCCN(CCCC)CC(O)c1cccc2cc(Cl)ccc12` (stereo not drawn), the logP amounted to 2.19.

Consider `OC(CN1C=CN(c2ccccc2)C=C1)c1cc(-c2ccc(F)cc2)nc2cc(F)ccc12` (stereo not drawn), for which the logP was found to be 4.26.

Turning to `CCCCN(CCCC)CC(O)c1cnc2c(Cl)cc(Cl)cc2c1` (stereo not drawn), the logP came to 2.46.

Take `OC(CN1CCCCC1)c1cc2ccccc2c2sccc12` (stereo not drawn): the logP came to 1.73.

Turning to `OC(CC1CCNCC1)c1cc2ccc(C(F)(F)F)cc2c2cc(C(F)(F)F)ccc12` (stereo not drawn), the logP worked out at 3.34.

Turning to `CCC1C[N+]2(c3ccnc4ccc(OC(C)CO)cc34)CCC1CC2` (stereo not drawn), the logP worked out at 2.31.

On to `OC(CN1CCCCCC1)c1cccc2ccc(-c3ccccc3)nc12` (stereo not drawn), for which the logP turned out to be 2.91.

Take `CCCCN(CCCC)CC(O)c1cnc2c(Cl)cc(Cl)cc2c1Cl` (stereo not drawn): the log partition coefficient (logP) was found to be 3.17.

For the compound `OC(CN1C=COC=C1)c1cc(-c2ccc(Cl)cc2)nc2cc(Cl)ccc12` (stereo not drawn), the logP amounted to 1.14.

On to `CCNCC(O)c1cc2ccccc2c2ccccc12` (stereo not drawn), for which the logP was found to be 1.42.

For the compound `Cc1cc(C(O)CN2CCCCCC2)c2nc(-c3ccccc3)ccc2c1` (stereo not drawn), the logP was found to be 3.47.

As for `CCCCN(CCCC)CC(O)c1cnc2c(C(F)(F)F)cccc2c1Cl` (stereo not drawn), the logP was found to be 2.63.

As to `CCCCN(CCCC)CC(O)c1ccc(Cl)c2c(C)ccnc12` (stereo not drawn), the logP worked out at 2.31.

As to `CCCCNCC(O)c1cc(-c2ccccc2)nc2ccccc12` (stereo not drawn), the logP was 1.87.

For the compound `CCCCN(CCCC)CC(O)c1cc(-c2ccccc2)nc(-c2ccccc2)c1` (stereo not drawn), the logP came to 4.17.

On to `CCCCCCN(CCCCCC)CC(O)c1cc(-c2ccccc2)nc2ccccc12` (stereo not drawn), for which the logP was 4.51.

Regarding `CCN(CC)CC(O)c1cc(Cl)cc2cccnc12` (stereo not drawn), the logP was 0.12.

Turning to `OC(c1cc(-c2ccccc2)nc2ccccc12)C1CCCCN1` (stereo not drawn), the logP amounted to 1.58.

Regarding `CCCCN(CCCC)CC(O)c1c(OC)c2ccccc2c2ccccc12` (stereo not drawn), the logP stood at 2.55.

For `CCCCCCCN(CCCCCCC)CC(O)c1cc2c(Cl)cc(Cl)cc2c2ccc(C)nc12` (stereo not drawn), the logP is 6.01.

With `CN(C)CC(O)c1cc(-c2ccccc2)nc(-c2ccccc2)c1` (stereo not drawn), the logP is 2.25.

For `C=CCN(CC=C)CC(O)c1cc2ccccc2c2ccccc12` (stereo not drawn), the logP was 0.59.

In the case of `CCCCCCCN(CCCCCCC)CC(O)c1cccc2ccc3c4ccccc4cc(Br)c3c12` (stereo not drawn), the lipophilicity (logP) came out at 7.69.

Consider `O=C(Nc1cccc(C(F)(F)F)c1)c1cc(C(O)CC2CCCCN2)c2cccc(C(F)(F)F)c2n1` (stereo not drawn), for which the logP is 2.3.

Turning to `OC(CN1C=CN(c2ccccc2)C=C1)c1cc(-c2ccc(Cl)cc2)nc2c(Cl)cc(Cl)cc12` (stereo not drawn), the logP came out at 6.11.

For `CCCCCN(CCCCC)CC(O)c1cc(-c2ccccc2)nc(-c2ccccc2)c1` (stereo not drawn), the logP stood at 5.18.

For the compound `CCCCN(CCCC)CC(O)c1ccc2cc(Cl)cc(Cl)c2n1` (stereo not drawn), the logP was found to be 2.46.

With `CCCCN(CCCC)CC(O)c1ccc(Cl)c2ccccc12` (stereo not drawn), the logP stood at 2.19.

In the case of `CCCCCCN(CCCCCC)CC(O)c1ccc2cc(Cl)cc(Cl)c2n1` (stereo not drawn), the logP came to 4.4.

As for `CCCCCNCC(O)c1cc(-c2ccccc2)nc(-c2ccccc2)c1` (stereo not drawn), the logP is 3.97.

Consider `NCC(O)c1cc2ccc(C(F)(F)F)cc2c2cc(C(F)(F)F)ccc12` (stereo not drawn), for which the logP is 2.19.

As to `CCCCNCC(O)c1cc2ccccc2c2ccccc12` (stereo not drawn), the logP was found to be 2.3.

Turning to `OC(CC1CCCCN1)c1cc(C(F)(F)F)nc2ccccc12` (stereo not drawn), the logP came out at 0.93.

On to `OC(CN1CCCCC1)c1c2ccccc2nc2c1ccc1ccccc12` (stereo not drawn), for which the logP amounted to 3.51.

Consider `CCCCCCN(CCCCCC)CC(O)c1cc(OC)c2cc(Cl)cc(Cl)c2n1` (stereo not drawn), for which the logP is 4.38.

For `OC(CC1CC2CCC(CC2)C1)c1cc2ccccc2c2cc(Br)ccc12` (stereo not drawn), the logP came out at 3.74.

For the compound `CCCCCCCCCCN(CCCCCCCCCC)CC(O)c1ccc(Cl)c2ccccc12` (stereo not drawn), the logP was determined as 8.13.

`CCCCN(CCCC)CC(O)c1cc2ccccc2c2ccccc12` (stereo not drawn): the logP was 3.

Staying with this series, now noted: buffer.
Consider `CCCCCCCCCN(CCCCCCCCC)CCC(O)c1cc2ccc(C(F)(F)F)cc2c2cc(C(F)(F)F)ccc12` (stereo not drawn), for which the logP came to 9.77.

As to `CCCCCCCN(CCCCCCC)CC(O)c1cc(-c2ccc(Cl)c(Cl)c2)nc(-c2ccc(Cl)c(Cl)c2)c1` (stereo not drawn), the logP worked out at 9.95.

The test system of the next series is Plasmodium berghei. The series is described as follows: Antimalarial activity against Plasmodium berghei. The format is functional.
Conditions: not given
For the compound `CCCCCCN(CCCCCC)CC(O)c1cc(-c2ccc(Cl)cc2)nc(-c2ccc(Cl)cc2)c1` (stereo not drawn), the “log(1/C)” value was determined as 3.18.

Regarding `CCCCN(CCCC)CC(O)c1cc(-c2ccc(Cl)cc2)nc(-c2ccc(Cl)cc2)c1` (stereo not drawn), the “log(1/C)” value amounted to 3.84.

Regarding `CCCCN(CCCC)CC(O)c1cc(-c2ccc(Cl)c(Cl)c2)cc2cc(Cl)c(OC)cc12` (stereo not drawn), the “log(1/C)” value was 3.06.

Turning to `CCCCN(CCCC)CC(O)c1cc(-c2ccc3c(c2)OCO3)nc2cc(Cl)ccc12` (stereo not drawn), the “log(1/C)” value is reported as 3.09.

The record behind these values is ChEMBL document CHEMBL3227967, “Quantitative structure-activity relationships in 1-aryl-2-(alkylamino)ethanol antimalarials” (J Med Chem, 1979).
